Shown are actives, neighbours in structure and some others; about 3.8% of the full set was active somewhere.
MC4R barr agon: agonists of human melanocortin 4 receptor (MC4R) beta-arrestin | activation, % at 8.9 µM | U2OS MC4R beta-arrestin complementation, luminescence; percent of melanotan II response, DMSO zero | actives 0.98% (n = 360,000) | AID 540308;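 active = activation above a per-plate cutoff, the mean activation of sample wells on that plate plus 3 SD, cut at about 8% in these data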
Target sequence (P32245 whole entry, looked up): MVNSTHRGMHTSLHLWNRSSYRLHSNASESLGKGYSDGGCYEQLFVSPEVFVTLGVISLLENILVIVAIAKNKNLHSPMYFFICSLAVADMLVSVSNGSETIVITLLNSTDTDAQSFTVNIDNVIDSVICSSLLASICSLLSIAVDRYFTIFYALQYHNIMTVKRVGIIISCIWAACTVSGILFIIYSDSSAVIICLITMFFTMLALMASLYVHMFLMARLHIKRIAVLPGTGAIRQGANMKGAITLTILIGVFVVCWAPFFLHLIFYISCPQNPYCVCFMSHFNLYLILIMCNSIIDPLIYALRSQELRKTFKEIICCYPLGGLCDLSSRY
MC4R antagonist: antagonists of human melanocortin 4 receptor (MC4R) | P32245 | MC4R-expressing cells, MTII-stimulated cAMP, LANCE TR-FRET | inhibition, % at 6.5 µM | actives 0.48% (n = 360,000);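 active = inhibition above its plate's cutoff, the mean of tested wells on that plate plus 3 SD, cut at about 29% in these data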;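 also: 0% = Melanotan II alone and 100% = Melanotan II plus saturating MCL0020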
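Material – human MC4R-expressing U2OS cells · Repeats – no replicates · Detection – TR-FRET with Eu-cAMP and labeled anti-cAMP, 671 nm · Times – compound 30 min, challenge 1 h, detection 1 h · Compound – single nominal compound dose of 6.5 µM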
TMEM16A inh: mouse TMEM16A channel inhibition, primary screen. HEK293 TMEM16A/YFP iodide influx fluorescence, ionomycin. actives 1.2% (n = 310,000). normalized B-score (activity score, 25-100; higher = stronger inhibition) at 10 µM. Q8BHY3;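 active = ratio plate-corrected score three or more library SD toward inhibition, starting fluorescence score within five deviations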;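 also: score derived from kinetic fluorescence span divided by baseline fluorescence per well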
ANO1 activ: activates or potentiates the mouse TMEM16A chloride channel | Q8BHY3 | HEK293 TMEM16A/YFP-H148Q/I152L, iodide quench fluorescence; active compounds read low | actives 0.3% (n = 340,000) | AID 623877 | B-score at 10 µM;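 active = fluorescence-ratio B-score plate-corrected deviation score at least 3 library SD below zero, with starting fluorescence score within 5 deviations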;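 also: channel opened by trigger with iodide after compound preincubation; score built on the fluorescence ratio of max minus min over baseline; more negative score means more quench and so TMEM16A activation or potentiation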
CSC inhib: cancer stem cell inhibition. actives 1.1% (n = 300,000). inhibition, % at 7.5 µM. cancer stem cell-like cells viability, luminescence; in the data active = inhibition above about 75%; tested in HMLE shEcad cells
Beta cell apopt: blocks beta cell apoptosis. INS-1E cytokine-induced death, ATP luminescence, 48 h; percent of positive-control rescue, neutral wells zero. protection from apoptosis, % (no concentration beside the values). actives 0.8% (n = 300,000);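 active = Every replicate reaches about 75%, or at least half do and their mean reaches it too, limit read from the data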;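 also: 0% = cytokine-treated negative control wells and 100% = positive control rescue; higher means more ATP so stronger rescue from cytokine killing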
TMEM16A reconf: re-confirmation of mouse TMEM16A chloride channel inhibitors | inhibition, % at 10 µM | HEK293 TMEM16A/YFP-H148Q, iodide quench fluorescence; ionomycin added to raise cell calcium | actives 39% (n = 2,300) | AID 652189 | shares compounds with TMEM16A inh;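 active = mean duplicate percent inhibition, scaled so buffer wells are 0 and the reference blocker 100, over three buffer SD above buffer mean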
HEK293 Ca mobil: alters calcium mobilization in TMEM16A HEK293 cells, counter-screen; shares compounds with TMEM16A inh; calcium response (% of ionomycin), % at 10 µM; actives 2% (n = 2,300); AID 652231; TMEM16A/YFP HEK293, Fluo4 calcium mobilization;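 active = duplicate-averaged calcium signal over 20% of the ionomycin maximum, relative to buffer baseline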;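 also: each well's signal is peak minus trough fluorescence divided by its pre-addition baseline; 0% = buffer wells and 100% = ionomycin wells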
Parental YFP cnt: acts in parental YFP-HEK293 cells lacking TMEM16A, counter-screen; shares compounds with TMEM16A inh; iodide YFP quench, ionomycin; YFP ratio F(max-min)/F0 at 10 µM; 2,300 tested, under 10 active; AID 652233;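 active = yellow fluorescent protein signal ratio exceeding the buffer control mean by over 5 SD of those controls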;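 also: ratio is mean of duplicate wells from kinetic YFP trace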
ClC-1 rat inh: blocks the rat ClC-1 voltage-dependent chloride channel; shares compounds with TMEM16A inh; CHO ClC-1-YFP, iodide influx fluorescence quench; iodide control reads 0, buffer control 100; ratio percent, % at 10 µM; 2,300 tested, under 10 active;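 active = duplicate-mean ratio percent above the mean of iodide-only control wells, which defines zero, plus 5 of their SD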;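 also: higher percent means stronger block of ClC-1 iodide influx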
* hit, by the source's call; i = inactive; / = not tested or not shown.

SMILES	MC4R barr agon	MC4R antagonist	TMEM16A inh	ANO1 activ	CSC inhib	Beta cell apopt	TMEM16A reconf	HEK293 Ca mobil	Parental YFP cnt	ClC-1 rat inh
Cc1nn(-c2ccccc2)c2ncc(C(=O)c3cc(Cl)ccc3O)cc12	3	-1	i	i	46	4	/	/	/	/
COC(=O)[C@]1(Cc2ccccc2)N[C@H](c2ccc(SC3CCCCC3)c(OC)c2)[C@@H]2C(=O)N(C)C(=O)[C@@H]21	4	4	/	i	5	-3	/	/	/	/
COc1cc(C(=S)N2CCCCC2)ccc1OCC(=O)Nc1ccccc1Cl	0	12	i	i	6	4	/	/	/	/
CCOC(=O)Cn1nc(-c2ccc(Cl)cc2)cc1N	-2	8	100*	i	-11	/	i	i	-1.4	-9
FC(F)(F)c1cc(C(F)(F)F)c2ccc(N/N=C/c3ccccc3)nc2n1	0	-3	i	i	-6	/	/	/	/	/
O=C(CNCc1ccccc1Cl)Nc1ccccc1N1CCCCC1	1	-3	25*	i	22	-5	i	i	-1.1	-8
O=C(CC1C(=O)NCCN1Cc1ccc(Cl)c(F)c1)NC1CCCCC1 (centres undefined)	-3	0	i	i	-3	1	/	/	/	/
COc1ccc(S(=O)(=O)NC2CC3CCC2C3)cc1 (centres undefined)	0	-6	i	i	-2	-6	/	/	/	/
COc1ccc(-c2ccc(OC)c([C@H]3[C@@H]4C=CCC[C@@]4(C)C(=O)N3Cc3ccccc3)c2)cc1OC	0	5	i	i	28	5	/	/	/	/
CN(C)S(=O)(=O)c1cccc(COc2cccnc2[N+](=O)[O-])c1	-2	-1	i	i	-13	3	/	/	/	/
Cc1ccc(-c2nc(CNC(=O)c3ccco3)cs2)cc1	-2	10	i	i	5	1	/	/	/	/
CCc1cccc(OCC(=O)Nc2ccc(C)c(S(=O)(=O)N3CCCCCC3)c2)c1	-3	1	100*	i	1	-10	i	i	-1.2	-4
Cc1ccc(S(=O)(=O)Oc2ccccc2/C=C2/SC(=O)NC2=O)cc1	-1	0	25*	i	27	/	i	i	-0.9	-11
O=C(NCc1ccc(F)cc1)c1cccc2c1C(=O)c1ccc(N3CCOCC3)cc1S2(=O)=O	1	7	/	i	-2	-6	/	/	/	/
O=C(Nc1cccc(S(=O)(=O)c2cccc(NC(=O)c3ccco3)c2)c1)c1ccco1	-2	-1	25*	i	14	15	20%*	i	-0.91	-14
COc1cc(C(C)=O)ccc1Oc1ccc(S(=O)(=O)N2CCOCC2)cn1	0	8	/	i	-10	0	/	/	/	/
Cc1ccc(-c2noc(CCCC(=O)NC3CCCCC3)n2)cc1	-1	5	25*	i	1	-1	i	i	-1.2	-16
O=C(c1ccncc1)c1ccc(N2CCN(C3CC(=O)N(Cc4ccccc4)C3=O)CC2)cc1 (centres undefined)	-1	12	100*	i	4	8	25%*	i	-0.89	-6
O=C(NCc1cccs1)c1csc(COCCO)n1	-1	0	/	/	/	/	/	/	/	/
COc1ccccc1CNS(=O)(=O)c1cc(C(=O)NCC2CCCO2)c(Cl)cc1Cl (centres undefined)	-2	3	/	i	/	-3	/	/	/	/
CN(C(=O)c1cccc(NC(=O)Cc2cccc(NC(=O)C3CCCN(C(=O)c4ccccc4)C3)c2)c1)C1CCC1 (centres undefined)	0	1	/	/	/	/	/	/	/	/
COc1ccc2c(c1)CCc1c(C(=O)NC3CCCCC3)noc1-2	1	6	100*	i	-11	10	i	i	-0.84	-4
